Experiments:
[1] = Inhibition of EFS-induced contraction of human myometrium incubated for 60 mins; assay type: functional, tissue-based
Method in brief: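 Human myometrial strips (donors aged 24–76) in a 15 mL Krebs bath at 37°C, under EFS at 15 V, 1.5 ms pulses, 10 s every 100 s, at a submaximal 15 Hz. Antagonist (10 or 100 nM) or vehicle was equilibrated for 60 min. Cumulative butaprost (0.1 nM–10 µM) or PGE2 (0.1 nM–3 µM) was given for at least five EFS responses per concentration. pKB was calculated from same-donor concentration ratios.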

[2] = Inhibition of EFS-induced contraction of Beagle dog bronchiole; assay type: functional, tissue-based, Canis lupus familiaris
[3] = Induction of relaxation in forskolin-induced carbachol pre-contracted C57BL/6 mouse trachea incubated for 30 mins; assay type: functional, tissue-based
Method in brief: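 Male C57BL/6 tracheal rings at 0.35 g tension in Krebs (95% O2/5% CO2, 37°C). Rings were precontracted with 10 µM carbachol before cumulative half-log PGE2 (0.1 nM–30 µM). Curves were repeated in the same ring after 30 min with 3 nM antagonist or DMSO, and 10 µM forskolin set maximal relaxation. pKB = log(CR−1) − log[B].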

[4] = Induction of relaxation in […] C57BL/6 mouse trachea at 0.1 to 30 uM incubated for 30 mins relative to control (reference value: 21.6 +/- 8.8%); assay type: functional; set-up: scale not given: the % may be the effect or the level left; settings: dose 0.1-30 µM, 0.5 h

CCCC1([C@H](O)C/C=C/[C@H]2[C@H](O)CC(=O)[C@@H]2CCCCCCC(=O)OC)CCC1 [BUTAPROST]
IC50 [1]: 27.8 nM
EC50 [2]: 139 nM
EC50 [3]: 893 nM
Activity [4]: 69.1%
